Tested on: MS2 coat protein
Assay: apparent Kd, MS2 coat protein; higher = weaker binding; RNA-MaP array; FMN 200 µM where present
Method in brief: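 Each design was made on Illumina sequencing-chip clusters by stalled E. coli RNA polymerase and titrated with SNAP-549-labelled MS2 coat protein from 0.7 or 1.5 nM, doubling to 3 µM, in the absence and then the presence of constant ligand. The buffer was 100 mM Tris-HCl pH 7.5, 80 mM KCl, 4 mM MgCl2, BSA, DTT, yeast tRNA and Tween-20. The apparent Kd is the median of filtered per-cluster fits of binding curves, with green signal normalised to red-channel RNA signal and control-cluster median Fmax.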

[1] = designed as: ON switch for flavin mononucleotide, no ligand
[2] = ligand present: flavin mononucleotide, designed as: ON switch for flavin mononucleotide
[3] = designed as: OFF switch for flavin mononucleotide, no ligand
[4] = ligand present: flavin mononucleotide, designed as: OFF switch for flavin mononucleotide

| Sequence | apparent Kd [1] | apparent Kd [2] | apparent Kd [3] | apparent Kd [4] |
| --- | --- | --- | --- | --- |
| UUUAUAUUCAGAGGAUAUUAAUGUAGUAUAACAUAAGAAGGCUGUUUGUUUUGUAAAGUAAUUCUACAUGAGGAUCACCCAUGU | 21.4 nM | 16.2 nM | – | – |
| GAACUCGUGAAGGAUAUCCGUACCAAAGCGGCAGGAGAAGGUCACACAUGAGGAUCACCCAUGUGGUACCUCGU | – | – | 30 nM | 130 nM |
| AAUUAUUUACAGAAGGAGUAAGAUUAUGUAUUACUAGGAUAUGUUCACAUGAGGAUCACCCAUGUCAUUGUAGGUUUUAUAUGU | – | – | 10.8 nM | 8.19 nM |
| CUUAUGCGGCAGGAUAUCGUGCUUUUCGAGCAGCGAGAAGGGUCUACAUGAGGAUCACCCAUGUCAGUGGCUCU | – | – | 18.3 nM | 37.8 nM |
| AUGGAUAUCACAGGAUAUGCUAUGGAUACCAUAGCAGAAGGGUGAUCCAUCCUAUGGCUGCACAUGAGGAUCACCCAUGUGUCC | 107 nM | 11.1 nM | – | – |
| GUGGUCAGACAUGAGGAUCACCCAUGUGGAAUAAAUAAGGAGAAGGAUAUGCAAUAUAGGAUAUAGCAGAAGGUCUGGUUGGUG | 80.1 nM | 92.7 nM | – | – |
| AAAAGCAUCCAGUAUCAAAAUACAUGAGGAUCACCCAUGUAGCAGGAUAUCAACGUUCCCGACGGUGAGAAGGGCUAUAUGUUG | – | – | 7.47 nM | 9.26 nM |
| GCCUCAAGUGAAGGAUAUACGAGGCCAAAUACAGUAGAAGGUCACAUGAGGAUCACCCAUGUCCCAAAGGGUGCGCAUGCGCUC | – | – | 40.4 nM | 210 nM |
| UACCUGAGGCUUUGCUUUAGGCUUACAUGAGGAUCACCCAUGUAGGAUAUGGUAGGCAAAGCUUACCAGAAGGACAUGGAAAUU | – | – | 19 nM | 66.6 nM |
| UUGGUGGUUUCCCGCGCUAAGAUAGGAGAAGGGUGACUGGACAUGAGGAUCACCCAUGUAUCGGCACAGGAUAUCCACAUUAAU | 223 nM | 334 nM | – | – |
| UCACGGGACUAAGGAUAUACAUGAUCCAUUUUUGUAGAAGGUAGAAUGUUAGAUCAUAAACUAAACAUGAGGAUCACCCAUGUU | – | – | 23.5 nM | 22.5 nM |
| AGGUAUCCUGAGAAAUUUCUCCACAUGAGGAUCACCCAUGUAGAGGAUAUCGACGCUGUGCGGUUCGAGAAGGCUACACUAAAA | – | – | – | 15.3 nM |
| AUUGUAUGGAAAGGAUAUAGAAUAUUAUUUUAACAUGAGGAUCACCCAUGUAACCUUAUGUGUAGCUAGAAGGUUCGUUUGUUA | – | – | 88.2 nM | 97.8 nM |
| CGAUCGUGUAGAGGAUAUGUUAAACAUGAGGAUCACCCAUGUAAGGUAGAAAUUUUUAUAAACAUACAGAAGGCUACACGAUCG | – | – | 7.32 nM | 5.15 nM |
| GUCAGCUCGUGAGGAUAUACAUGUGCUGGAAACAGCACUAAUUAAUUCACAUGAGGAUCACCCAUGUAGAAGGCACGAGCUGAU | – | – | 16.2 nM | 17.8 nM |
| AAUAAACUAGGAUAUACAUGAGGAUCACCCAUGUGUCGCCACGUGCUUGCUCACUCGUGUAGAAGGAGUACGGA | – | – | 38.5 nM | 73.1 nM |
| UGGUACUAGGGAGGAUAUGGGAGGAUACAUGAGGAUCACCCAUGUUUAAGAAUGCCGAGAGGCAACUAGAAGGCCCUAGUACCU | 919 nM | 63.7 nM | – | – |
| UAUAUAUAGUAAGGAUAUGUAUAUAUUUUAUAAACAGAAGGUACUGACAUGAGGAUCACCCAUGUUUUAGUGUGGGCAUGUAGA | – | – | 72.1 nM | 109 nM |
| AUUAAUUUGUAGAAGGACGACUAUUAAUAUUUCGUAGGAUAUACUAUUUACAUGAGGAUCACCCAUGUUUAAAUGGAACAAUGU | – | – | 8.1 nM | 11.8 nM |
| CCGAAUUAGUAGGAUAUAGGAGUCGAUAGACACCUAGAAGGACUAACAUGAGGAUCACCCAUGUGUCCUAUCGG | – | – | 14.6 nM | 31.5 nM |
| AAAAAUCCAGCGCAGGAUAUCGCAGGGUGCACAUGAGGAUCACCCAUGUGUACCCAAACACCCUGCGAGAAGGGCGUUGGAAAAAA | 11.2 nM | 9.68 nM | – | – |
| UGUGCGUUGAUCUUCGAUCGGAGUACAUGAGGAUCACCCAUGUAGGAUAUUCAAAGACGCAGAUAGAAGAAGGACAUAGGUUUC | – | – | 10.1 nM | 11.1 nM |
| CCAAUAAGCCAAGGAUAUCAGCCGGGUACGAGGUGAGAAGGUGGCCGAGGGAAUUACGGACAUGAGGAUCACCCAUGUACCCGU | 4.98 nM | 4.21 nM | – | – |
| AAAAAGGCAGGAUAUACAAAACAGGGAAACCUGAAAAGGAAACAUGAGGAUCACCCAUGUAGAAGGGCCAAGAA | – | – | 24.9 nM | 35.3 nM |

| Sequence | apparent Kd [1] | apparent Kd [2] | apparent Kd [3] | apparent Kd [4] |
| --- | --- | --- | --- | --- |
| AAGUUUGUACAAGGAUAUCAAUUGUUUCUAAAUUCAACAUGAGGAUCACCCAUGUAACAAUGGAGUGAGAAGGUGUGUGGGCAA | 419 nM | 423 nM | – | – |
| GGAAAUCAUGUAGGAUAUGCAUGGCGAAGCUACGCAGAAGGACAUGAGGAUCACCCAUGUUAUAGCGUCCGAGAAGGGAUGCAA | – | – | 40 nM | 218 nM |
| GCACUUACGUUAGGAUAUGUAUCGGAAAACGAUACAGAAGGAAUAUGGGAACAUGAGGAUCACCCAUGUUCCUGAGACAAGUGC | 46.5 nM | 26.4 nM | – | – |
| GUCAAGUGAGGAUAUGAUUGUACAACAGACUAGCGUCUGCAUCAGAAGGCACAUGAGGAUCACCCAUGUUUGUC | – | – | 19.6 nM | 16.2 nM |
| CCUAUGUGAGGAUAUGUCUGGUCUUCUUUUAUUUUUUACAGACAGAAGGCACAUGAGGAUCACCCAUGUCAGAC | – | – | 23.2 nM | 64.7 nM |
| CUGUGAUGGAUCCAGAAUUACAACAUGAGGAUCACCCAUGUGCAGGAUAUCGGGUUGAUAGGCGCCGAGAAGGGUAUAGUCACG | – | – | 132 nM | 132 nM |
| AAUAACAGAGGAUAUACUAUUUUAUGUAUUUAUUAUUUUGAACAUGAGGAUCACCCAUGUAGAAGGCUGAAUAA | – | – | 22.7 nM | 21.7 nM |
| UAAUCUCAGAUAGGAUAUAUAGGAUGAUUUAAGACCGAACAUGAGGAUCACCCAUGUGAUUAUUCGUAGAAGGAUCAAUGACCC | 122 nM | 114 nM | – | – |
| CUUGUGUUAGGAUAUGCGCCCUGAAGUAGAAGGGCCAGAGAGCAGAAGGAACAUGAGGAUCACCCAUGUGUGAC | – | – | 59.7 nM | 56.5 nM |
| AGGCAAUCAGGAUAUACAUGAGGAUCACCCAUGUGUACAAAGCACAUCCGAUCUAGAUGUAGAAGGGAUAUGCA | – | – | 19.1 nM | 35.8 nM |
| GGAGAUACAUGAGGAUCACCCAUGUAGGAUAUCGGGCCCAUAUAUGGCGAAAGCCAUAUAUGGGCCGAGAAGGGCGUACACACC | – | – | 7.63 nM | 7.45 nM |
| CUGAUGUUAGGAUAUCAGGCGCCCGCCACUAGCAAGGCGCAUGAGAAGGGACAUGAGGAUCACCCAUGUAGUAA | – | – | 28.1 nM | 50 nM |
| CUCAAACAUGAGGAUCACCCAUGUGUUGUCAUGGGAGGAUAUCCCAGUUCGUUGUAGUCGGGAGAAGGCCUAUGUC | 67.4 nM | 28.6 nM | – | – |
| ACGUUUUUUGAGGAUAUGCGAUAGUUUUAUAUCGUAGAAGGCGAUACAUGAGGAUCACCCAUGUUUAUGGGCAU | – | – | 167 nM | 197 nM |
| AAAAAACAUGAGGAUCACCCAUGUCCUCGGACGUGAGGAUAUGUACAGACUUCGGUCUGUACAGAAGGCACGUCAA | 512 nM | 446 nM | – | – |
| ACCUCACAUGAGGAUCACCCAUGUCAGGAUAUCUGAUGUAGUCGCGUUCCCGACGCUAAGAGAAGGGACGUUGA | – | – | 40.4 nM | 35.1 nM |
| GUGGUACAUGAGGAUCACCCAUGUUAGGAUAUCGCGUGAGGUUUUACUUACACACACACGAGAAGGGACGUCUU | – | – | 47.5 nM | 36 nM |
| GCGGCUAGUGCAGGAUAUCGGCGCGUGUAGCGCCGAGAAGGGCACAUGAGGAUCACCCAUGUGAUCAAUCAAUGCUAAUGCCGC | – | – | 7.38 nM | 25.4 nM |
| CGAUGUUAUGUCAGGAUAUGCGUUGCGAAAGCGAUGCAGAAGGGACAUGAGGAUCACCCAUGUCCUAACCAUCG | – | – | 12.3 nM | 22.6 nM |
| UCGGCGCGAGGAUAUACGGUUGCUUGGUAGGGUCGUGGCGUACAUGAGGAUCACCCAUGUAGAAGGCGCGCCGC | – | – | – | 60.3 nM |
| UUAGGUCGAAACAUGAGGAUCACCCAUGUGUUGUAAUUAACAUAGGAUAUGUUUAUACUUUUUGGGCAGAAGGAUGAUAUUGCU | 17.3 nM | 14 nM | – | – |
| AGCCACAGUUCAGGAUAUGCGGGCCGACUGGUAGCAGAAGGGAACAUGAGGAUCACCCAUGUAGGUCAUACGGGCUACGUCGAA | – | – | 11.6 nM | 45.6 nM |
| AGAAACCAAGGAUAUACAUGAGGAUCACCCAUGUUAGCGUGCAUGCCCUGCCUCAGCUGUAGAAGGUGGACGCC | – | – | 25.9 nM | 28.8 nM |
| CCAUUUCUGUAAGGAUAUAUAAACAUGACGAUACAUGAGGAUCACCCAUGUGUAGAAGGUACAAAUACAUAUAAUGCAAUGUUC | – | – | 14.8 nM | 13 nM |

Source: the EternaBench riboswitch data
